Test results published in paper PMC4040673 (Cell Death & Disease, 2014).

Key:
[1] = tested on: isolated mitochondria from HT-22 cells; test: CCCP-induced depolarization / MPT pore opening in isolated HT-22 mitochondria; type: cell-based, mouse; details: 50 μM CCCP
How it was run: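 Then treated with 50 μM CCCP protonophore. Δψm followed with 20 nM DiOC6(3) on a fluorescence plate reader. Measurements in triplicate, representative of at least three independent experiments.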

HT-22 cells [2] = test: Intracellular Ca2+; type: cell-based, mouse; details: glutamate 12 h, Fluo-4; n = 8
How it was run: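 Transfected HT-22 cells seeded in 96-well plates and grown 24 h, then treated with 2 mM glutamate for 12 h. Fluo-4 AM (5 μM) added to the medium for 30 min. After washing, fluorescence read on a plate reader at excitation 485 nm and emission 520 nm.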

CypA [3] = biological target: CypA (Homo sapiens, UniProt P62937); test: SPR direct binding to immobilized CypA
tAIF = test: SPR binding of peptides to tAIF; design: species or system mouse; details: direct binding to immobilized protein, applied concentration range
HT-22 cells [4] = test: Cell viability; type: cell-based, mouse; details: siRNA transfected (Lipofectamine-2000), glutamate 2 mM, 12 h
How it was run: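 HT-22 cells seeded at 10 000 cells/well in 96-well plates, in DMEM with 10% heat-inactivated calf serum at 37 °C. siRNA transfected with Lipofectamine-2000, then exposed to 2 mM glutamate for 12 h. MTT at 0.5 mg/ml for 1 h; absorbance read at 570 nm with 630 nm reference. Controls set to 100%. At least three repeats, n=8 per condition.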

HT-22 cells [5] = test: Annexin-V-FITC/PI flow cytometry in glutamate-treated HT-22 cells; type: cell-based, mouse; details: siRNA transfected; glutamate 2 mM
How it was run: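 HT-22 cells grown at 37 °C, 5% CO2 in DMEM with 10% heat-inactivated calf serum. Transfected with scrambled or mouse CypA siRNA (Lipofectamine-2000), then given 2 mM glutamate. Stained with Annexin-V-FITC/PI by kit and run on a FACScan: FITC excited at 488 nm, emission 530±40 nm; PI excited at 488 nm, emission 680±30 nm. Experiments repeated at least three times.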

HT-22 cells [6] = test: Real-time impedance; type: cell-based, mouse; details: siRNA transfected; glutamate 2 mM, ~15 h, n=8
AIF = type: cell-based, mouse; details: peptide 50 μM or siRNA transfected; glutamate 2 mM, 12 h
How it was run: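 HT-22 cells carried siRNA (Lipofectamine-2000) or 50 μM peptide (cationic lipid protein-transfection reagent) and were seeded on chamber slides. Exposed to 2 mM glutamate for 12–14 h. Fixed in 4% paraformaldehyde, permeabilised with 0.04% Triton X, and immunostained for AIF with Alexa 568/488 secondaries and DAPI. Imaged by confocal laser scanning with a 63× 1.4-NA oil objective.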

HT-22 cells [7] = test: Cell viability of glutamate-treated HT-22 cells in medium without Ca2+; type: cell-based, mouse; details: glutamate 2 mM, 12–14 h, n=4
CypA [8] = test: siRNA knockdown of CypA; type: cell-based, mouse; details: HT-22, RT-PCR and immunoblotting
How it was run: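 HT-22 cells transfected with scrambled or mouse CypA siRNA (Lipofectamine-2000). One-step RT-PCR on total RNA, GAPDH as reference: cDNA step 60 °C 30 min, 95 °C 2 min, then 30 cycles of 95 °C 30 s, 57 °C 1 min, 70 °C 2 min. Lysates run on SDS-PAGE and blotted to PVDF. Primary antibody overnight at 4 °C, HRP secondary 1:2500, chemiluminescence; tubulin or actin as loading control.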

Sequence of CypA (Homo sapiens, UniProt P62937) (P62937 whole entry): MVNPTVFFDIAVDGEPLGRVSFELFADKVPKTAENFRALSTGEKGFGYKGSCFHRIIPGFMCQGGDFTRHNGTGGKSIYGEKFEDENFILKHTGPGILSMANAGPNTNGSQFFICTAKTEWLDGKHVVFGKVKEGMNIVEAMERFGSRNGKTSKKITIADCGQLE

Q: With `N#CC(C#N)=NNc1cccc(Cl)c1` [CCCP, carbonyl cyanide m-chlorophenyl hydrazone] as the compound, how does the “loss of Δψm induced by CCCP” value [1] read?
A: Its value is “strong loss of Δψm”.

Q: `N[C@@H](CCC(=O)O)C(=O)O` [Glutamate] was tested. Which “intracellular Ca2+ concentration induced by glutamate” value (HT-22 cells [2]) did it give?
A: Its value is “dose-dependent increase”.

Q: For ILPEYLSNWTMEKVRREG [AIF(343–360)], which “affinity for CypA (in words)” value (CypA [3]) is on record?
A: Its value is “very weak affinity”.

Q: What about the “fold lower affinity for CypA compared with AIF(370–394)” value (CypA [3]; ratio of KD values) of the same compound?
A: Its value is 1000 fold.

Q: What about the “affinity to tAIF (in words)” value (tAIF) of the same compound?
A: Its value is “No affinity to tAIF was detected”.

Q: With “siCypA: mouse siRNA targeting CypA: siCypAFw 5′-CUGAAUGGCUGGAUGGCAA-3′ and siCypARev 5′-UUGCCAUCCAGCCAUUCAG-3′ (chemistry not given here)” as the compound, how does the “protection against glutamate-induced cell death by siRNA, MTT” value (HT-22 cells [4]) read?
A: Its value is “full protection”.

Q: What about the “protection against glutamate-induced cell death by siRNA, Annexin-V/PI” value (HT-22 cells [5]) of the same compound?
A: Its value is “full protection”.

Q: And the “protection against glutamate-induced cell death by siRNA, impedance” value (HT-22 cells [6])?
A: The value was “full protection”.

Q: What about the “glutamate-induced nuclear translocation of AIF” value (AIF) of the same compound?
A: The value was “very weak nuclear AIF staining”.

Q: And the “protective effect combined with depletion of extracellular Ca2+” value (HT-22 cells [7])?
A: The value was “additive protective effects to depletion of extracellular Ca^2+”.

Q: And the “CypA expression after siRNA” value (CypA [8])?
A: Its value is “significantly reduced”.
